Results on one molecule are retold here after ChEMBL document CHEMBL4622983, “Structure-Activity Relationship Studies of α-Ketoamides as Inhibitors of the Phospholipase A and Acyltransferase Enzyme Family” (J Med Chem, 2020).

Experiment [1] concerns the target T1, Phospholipase A and acyltransferase 5 (Homo sapiens, UniProt Q96KN8).
T1 sequence (Q96KN8 whole entry): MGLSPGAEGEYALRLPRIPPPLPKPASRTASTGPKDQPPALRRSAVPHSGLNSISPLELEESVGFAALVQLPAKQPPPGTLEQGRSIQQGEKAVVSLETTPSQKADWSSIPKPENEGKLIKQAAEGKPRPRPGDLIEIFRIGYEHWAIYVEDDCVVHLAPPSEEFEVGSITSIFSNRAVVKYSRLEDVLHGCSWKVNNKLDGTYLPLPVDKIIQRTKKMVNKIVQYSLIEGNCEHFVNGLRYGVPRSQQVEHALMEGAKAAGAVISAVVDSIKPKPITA
The experiment is described as follows: Inhibition of full-length C-terminal FLAG-tagged human PLAAT5 expressed in HEK293T cell lysate preincubated for 30 mins followed by MB064 addition and measured after 20 mins by SDS-PAGE based ABPP analysis. It is filed as cell-free, HEK-293T. The method in brief:
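Dose–response competitive ABPP on cytosol only, from HEK293T overexpressing FLAG-tagged PLAAT. Inhibitor 30 min rt, then MB064 20 min rt. PLAAT2 0.25 μg/μL with 250 nM probe; PLAAT3 0.5 μg/μL with 250 nM; PLAAT4 and PLAAT5 1 μg/μL with 500 nM. Fluorescence normalized to Coomassie. IC50 from curves, reported as pIC50 ± SEM, n = 3.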

For experiment [2], the target named is Cannabinoid receptor 2 (Homo sapiens) (UniProt P34972). As to the kind of experiment: Displacement of [3H]CP55940 from human CB2 receptor expressed in CHOK1 cell membranes at 10 uM by liquid scintillation spectrometry analysis. As to conditions: CHO-K1. A digest of the protocol: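 [3H]CP55940 displacement at human CB1 or CB2 receptors, single test concentration 10 μM. Result expressed as % radioligand displacement ± SD (N = 2, n = 2).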
Sequence of Cannabinoid receptor 2 (Homo sapiens) (P34972 whole entry): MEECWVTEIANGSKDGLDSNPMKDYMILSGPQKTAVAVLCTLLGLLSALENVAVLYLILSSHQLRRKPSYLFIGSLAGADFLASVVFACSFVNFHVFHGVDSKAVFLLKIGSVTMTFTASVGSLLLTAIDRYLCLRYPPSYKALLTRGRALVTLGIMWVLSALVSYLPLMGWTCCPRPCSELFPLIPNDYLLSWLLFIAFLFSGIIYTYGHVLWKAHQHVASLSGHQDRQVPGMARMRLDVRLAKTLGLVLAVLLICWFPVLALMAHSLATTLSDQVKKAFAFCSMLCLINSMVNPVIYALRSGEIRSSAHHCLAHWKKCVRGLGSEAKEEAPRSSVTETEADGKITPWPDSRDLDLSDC
(In general: In a radioligand displacement assay an active substance lowers the binding of a labelled ligand.)

The target in experiment [3] is Diacylglycerol lipase-alpha (Mus musculus) (UniProt Q6WQJ1). As to the kind of experiment: Inhibition of mouse brain membrane DAGLalpha assessed as enzyme remaining activity at 10 uM preincubated for 30 mins followed by MB064 or FP-TAMRA addition and measured after 15 mins by SDS-PAGE based ABPP analysis relative to control. In kind it is cell membranes. The method in brief: (§1)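 Mouse brain membrane proteome (2 μg/μL) preincubated with 10 μM inhibitor for 30 min at rt. Then MB064 250 nM or FP-TAMRA 500 nM for 15 min at rt. Resolved on 10% SDS-PAGE, fluorescence normalized to Coomassie. Reported as % remaining activity ± SD, n = 3.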
Sequence of Diacylglycerol lipase-alpha (Mus musculus) (Q6WQJ1 whole entry): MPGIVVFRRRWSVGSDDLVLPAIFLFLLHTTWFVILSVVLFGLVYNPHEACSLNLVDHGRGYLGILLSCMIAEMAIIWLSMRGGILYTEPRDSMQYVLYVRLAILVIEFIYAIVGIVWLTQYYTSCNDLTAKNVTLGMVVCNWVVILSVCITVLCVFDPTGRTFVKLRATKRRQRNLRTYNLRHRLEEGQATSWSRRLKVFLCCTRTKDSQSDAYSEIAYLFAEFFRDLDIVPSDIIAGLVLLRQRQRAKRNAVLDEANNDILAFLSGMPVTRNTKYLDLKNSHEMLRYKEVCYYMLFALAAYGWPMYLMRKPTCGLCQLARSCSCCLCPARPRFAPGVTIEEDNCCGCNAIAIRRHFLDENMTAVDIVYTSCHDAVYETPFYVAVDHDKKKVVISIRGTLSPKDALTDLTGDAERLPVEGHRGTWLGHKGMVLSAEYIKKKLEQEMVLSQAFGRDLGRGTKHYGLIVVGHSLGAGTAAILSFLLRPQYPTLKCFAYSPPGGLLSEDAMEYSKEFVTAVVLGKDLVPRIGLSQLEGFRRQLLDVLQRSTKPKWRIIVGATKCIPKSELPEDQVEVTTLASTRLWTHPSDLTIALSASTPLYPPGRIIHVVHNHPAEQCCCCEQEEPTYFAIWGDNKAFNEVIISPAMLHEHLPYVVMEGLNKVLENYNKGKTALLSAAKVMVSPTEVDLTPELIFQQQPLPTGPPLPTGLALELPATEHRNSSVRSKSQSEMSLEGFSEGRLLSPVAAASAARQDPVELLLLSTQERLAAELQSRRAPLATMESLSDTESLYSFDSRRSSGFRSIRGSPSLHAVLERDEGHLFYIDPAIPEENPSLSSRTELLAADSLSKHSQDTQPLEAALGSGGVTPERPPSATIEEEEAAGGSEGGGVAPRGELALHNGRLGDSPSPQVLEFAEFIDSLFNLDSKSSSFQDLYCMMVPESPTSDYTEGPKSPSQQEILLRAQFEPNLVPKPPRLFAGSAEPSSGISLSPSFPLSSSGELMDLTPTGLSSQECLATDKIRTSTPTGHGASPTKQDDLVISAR

The target of experiment [4] is Monoacylglycerol lipase ABHD6 (Mus musculus) (UniProt Q8R2Y0). As to the kind of experiment: Inhibition of mouse brain membrane ABHD6 assessed as enzyme remaining activity at 10 uM preincubated for 30 mins followed by MB064 or FP-TAMRA addition and measured after 15 mins by SDS-PAGE based ABPP analysis relative to control. It is filed as cell membranes. A digest of the protocol:
as §1

The target in experiment [5] is T2, Phospholipase A and acyltransferase 2 (Homo sapiens) (UniProt Q9NWW9).
T2 sequence (whole entry): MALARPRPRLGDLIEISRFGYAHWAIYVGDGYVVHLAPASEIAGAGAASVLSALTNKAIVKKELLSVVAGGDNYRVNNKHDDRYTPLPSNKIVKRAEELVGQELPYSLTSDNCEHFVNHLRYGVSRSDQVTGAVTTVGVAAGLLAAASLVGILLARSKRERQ
The experiment is described as follows: Inhibition of full-length C-terminal FLAG-tagged human PLAAT2 expressed in human U2OS cells assessed as reduction in absolute N-oleoylethanolamine level at 10 uM incubated for 4 hrs by LC-MS/MS analysis. It is filed as cell-based. A digest of the protocol: (§2)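 U2OS cells transfected with PLAAT2, PLAAT5 or empty vector (PEI, 1:5 plasmid/PEI). At 24 h, switched to serum-free medium with 10 μM compound (0.1% DMSO) or DMSO for 4 h at 37 °C. Pellets extracted with MTBE against deuterated internal standards. NAEs, 2-AG and free fatty acids quantified by LC–MS/MS, normalized to live cell count. Four biological replicates; one-way ANOVA.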

Experiment [6] concerns the target T3, Phospholipase A and acyltransferase 5 (Homo sapiens) (UniProt Q96KN8).
T3 sequence (whole entry): T1 sequence (Q96KN8 whole entry)
As to the kind of experiment: Inhibition of full-length C-terminal FLAG-tagged human PLAAT5 expressed in human U2OS cells assessed as reduction in absolute N-oleoylethanolamine level at 10 uM incubated for 4 hrs by LC-MS/MS analysis. It is filed as cell-based. A digest of the protocol: as §2

Experiment [7] addresses T2, Phospholipase A and acyltransferase 2 (Homo sapiens). As to the kind of experiment: Inhibition of full-length C-terminal FLAG-tagged human PLAAT2 expressed in human U2OS cells assessed as reduction in absolute N-eicosapentaenoylethanolamine level at 10 uM incubated for 4 hrs by LC-MS/MS analysis. In kind it is cell-based. The method in brief: as §2
The subject of experiment [8] is U2OS. The experiment is described as follows: Downregulation of N-linoleoylethanolamine level in human U2OS cells at 10 uM after 4 hrs by LC-MS/MS analysis. It is filed as functional, cell-based. The method in brief: as §2
The test system of experiment [9] is U2OS. As to the kind of experiment: Downregulation of N-docosahexaenoylethanolamine level in human U2OS cells at 10 uM after 4 hrs by LC-MS/MS analysis. It is filed as functional, cell-based. A digest of the protocol:
as §2

Experiment [10] concerns the target T2, Phospholipase A and acyltransferase 2 (Homo sapiens). As to the kind of experiment: Inhibition of full-length C-terminal FLAG-tagged human PLAAT2 expressed in human U2OS cells assessed as reduction in arachidonic acid level at 10 uM incubated for 4 hrs by LC-MS/MS analysis. In kind it is cell-based. A digest of the protocol:
as §2

Experiment [11] has as its target T3, Phospholipase A and acyltransferase 5 (Homo sapiens). The experiment is described as follows: Inhibition of full-length C-terminal FLAG-tagged human PLAAT5 expressed in human U2OS cells assessed as reduction in N-docosahexaenoylethanolamine level at 10 uM incubated for 4 hrs by LC-MS/MS analysis. In kind it is cell-based. The method in brief: as §2
Experiment [12] has the same target. The experiment is described as follows: Inhibition of full-length C-terminal FLAG-tagged human PLAAT5 expressed in human U2OS cells assessed as reduction in arachidonic acid level at 10 uM incubated for 4 hrs by LC-MS/MS analysis. In kind it is cell-based. The method in brief: as §2
For experiment [13] the target is unchanged. The experiment is described as follows: Inhibition of full-length C-terminal FLAG-tagged human PLAAT5 expressed in human U2OS cells assessed as reduction in 2-AG level at 10 uM incubated for 4 hrs by LC-MS/MS analysis. It is filed as cell-based. A digest of the protocol:
as §2

Experiment [14] concerns U2OS. As to the kind of experiment: Inhibition of serine hydrolase in human U2OS cell membrane fraction at 10 uM preincubated for 30 mins followed by FP-TAMRA addition and measured after 15 mins by SDS-PAGE based competitive ABPP analysis. The method in brief:
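U2OS membrane lysate (2.5 μg/μL) preincubated with inhibitor for 30 min at rt. FP-TAMRA 500 nM added for 15 min at rt. SDS-PAGE with in-gel fluorescence normalized to Coomassie.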

Experiment [15] relates to U2OS. As to the kind of experiment: Inhibition of serine hydrolase in human U2OS cytosolic fraction at 10 uM preincubated for 30 mins followed by MB064 addition and measured after 15 mins by SDS-PAGE based competitive ABPP analysis. The method in brief: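 U2OS cytosol or membrane lysate at 2.5 μg/μL, pretreated with inhibitor or DMSO vehicle for 30 min at rt. Probe then added for 15 min at rt: MB064 at 2 μM or FP-TAMRA at 500 nM. Samples denatured in Laemmli buffer and resolved by SDS-PAGE. In-gel fluorescence scanned at Cy3/Cy5 settings and normalized to Coomassie staining.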

For experiment [16], the target named is Cytosolic phospholipase A2 (Homo sapiens) (UniProt P47712). As to the kind of experiment: Inhibition of human PLA2G4A expressed in HEK293T cell lysates at 50 uM preincubated for 30 mins followed by FP-TAMRA addition and measured after 20 mins by SDS-PAGE based competitive ABPP analysis. In kind it is cell-free. As to conditions: HEK-293T.
Sequence of Cytosolic phospholipase A2 (Homo sapiens) (P47712 whole entry): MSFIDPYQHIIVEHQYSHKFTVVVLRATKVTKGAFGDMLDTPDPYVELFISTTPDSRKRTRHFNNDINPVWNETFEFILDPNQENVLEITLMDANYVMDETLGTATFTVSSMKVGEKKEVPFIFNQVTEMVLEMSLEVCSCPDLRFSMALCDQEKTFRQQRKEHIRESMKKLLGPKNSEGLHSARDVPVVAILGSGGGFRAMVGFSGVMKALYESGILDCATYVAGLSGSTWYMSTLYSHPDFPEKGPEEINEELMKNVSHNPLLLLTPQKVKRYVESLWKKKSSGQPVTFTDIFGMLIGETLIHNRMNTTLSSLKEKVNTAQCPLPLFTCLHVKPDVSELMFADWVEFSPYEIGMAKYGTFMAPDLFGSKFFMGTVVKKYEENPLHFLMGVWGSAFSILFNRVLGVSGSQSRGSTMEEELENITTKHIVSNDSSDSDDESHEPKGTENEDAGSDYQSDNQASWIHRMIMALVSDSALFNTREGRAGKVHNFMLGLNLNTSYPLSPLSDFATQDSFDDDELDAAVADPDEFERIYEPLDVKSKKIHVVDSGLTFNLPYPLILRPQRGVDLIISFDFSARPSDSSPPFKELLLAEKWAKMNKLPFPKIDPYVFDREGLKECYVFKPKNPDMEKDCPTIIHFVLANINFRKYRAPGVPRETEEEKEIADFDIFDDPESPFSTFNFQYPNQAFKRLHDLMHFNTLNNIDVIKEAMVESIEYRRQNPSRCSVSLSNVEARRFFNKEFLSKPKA

Active and inactive are the calls of the source. No cut-off for these calls is given here.

Sequence of Monoacylglycerol lipase ABHD6 (Mus musculus) (Q8R2Y0 whole entry): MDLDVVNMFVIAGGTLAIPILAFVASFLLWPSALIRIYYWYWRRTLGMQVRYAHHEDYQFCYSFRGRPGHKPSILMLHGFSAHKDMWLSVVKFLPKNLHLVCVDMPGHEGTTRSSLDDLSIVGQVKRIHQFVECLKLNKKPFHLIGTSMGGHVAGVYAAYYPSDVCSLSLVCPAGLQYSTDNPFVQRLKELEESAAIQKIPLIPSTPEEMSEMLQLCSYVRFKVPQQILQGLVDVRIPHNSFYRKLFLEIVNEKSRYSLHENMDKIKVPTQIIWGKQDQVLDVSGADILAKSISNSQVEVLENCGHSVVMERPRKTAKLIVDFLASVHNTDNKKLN

The molecule `O=C(CCCc1ccccc1)C(=O)NCCc1ccc(Oc2ccccc2)cc1` had an IC50 in experiment [1] of 0.0398 µM. In addition, the Activity in experiment [2] stood at 32%; in [3], 97%; in [4] it was 92%. Besides, the inhibition entry in experiment [5], in experiment [6] and in experiment [7] was “Active” in each case. Further, the inhibition result (in the experiment with U2OS [8]; in the experiment on U2OS [9]; in experiment [10]; in [11]; in experiment [12]; in experiment [13]) was “inactive” throughout. For the same molecule, the inhibition entry (in the experiment with U2OS [14]; in the experiment on U2OS [15]; in experiment [16]) was “inactive” throughout.

Broadly, the IC50 is the concentration that gives 50% inhibition. A lower IC50 goes with higher potency.
